Among the data in ChEMBL document CHEMBL1121489, “6-(Substituted-amino)-4H-s-triazolo[4,3-a][1,4]benzodiazepines and 4-(substituted-amino)-6H-s-triazolo[4,3-a][1,4]benzodiazepines with potential antianxiety activity” (1980) are ED50 values, retold here.

A value given as a limit tells only on which side of the number the result lay.

Common to all, as to type: functional
The species entered for assay [1] is Mus musculus. Put plainly: Effect on loss of traction (Tr) in Carworth farms male albino mice. A digest of the protocol:
(§1)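 Male albino CF-1 mice (18–22 g). Compounds were dissolved or suspended in 0.25% aqueous methylcellulose and given ip to groups of four or six mice per dose, at multiple dose levels spaced 0.3 log apart. ED50 values were calculated by the Spearman–Karber method.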

The species entered for assay [2] is Mus musculus. Put plainly: Effect on antagonism of nicotine-induced tonic-extensor convulsions (TE) in Carworth farms male albino mice. Summed up:
as §1

Assay [3] is filed under the species Mus musculus. Put plainly: Effect on antagonism of nicotine-induced death (D) in Carworth farms male albino mice. A digest of the protocol: as §1
The species named for assay [4] is Mus musculus. Put plainly: Effect on antagonism of nicotine-induced tonic-extensor convulsions (TE) in Carworth farms male albino mice. A digest of the protocol:
as §1

Assay [5] is filed under the species Mus musculus. Put plainly: Effect on potentiation of gamma-butyrolactone-induced sleep (gamma-B) in Carworth farms male albino mice. Summed up: as §1
Assay [6] is filed under the species Mus musculus. Put plainly: Effect on pentylenetetrazole-induced clonic convulsions (P) in Carworth farms male albino mice. A digest of the protocol:
as §1

The species entered for assay [7] is Mus musculus. Put plainly: Effect on prolongation of hypoxic survival time (HS) in Carworth farms male albino mice. A digest of the protocol:
as §1

For assay [8], the species on record is Mus musculus. Put plainly: Effect on bicuculline-induced tonic-extensor convulsions (B) in Carworth farms male albino mice. A digest of the protocol:
as §1

Assay [9] is filed under the species Mus musculus. Put plainly: Effect on bicuculline-induced tonic-extensor convulsions (B) in Carworth farms male albino mice. A digest of the protocol:
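CF-1 male albino mice, 18–22 g. Unless otherwise indicated, compounds were dissolved or suspended in 0.25% aqueous methylcellulose and given ip to groups of 4 or 6 mice per dose. Several dose levels were spaced at 0.3 log intervals. ED50 was calculated by the Spearman–Karber method.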

The term ED50 denotes the dose that gives a 50% effect, or the effect in half of the subjects. Regarding `Cc1nnc2n1-c1ccc(Cl)cc1C(N1CCCCCC1)=NC2`, the ED50 in the assay filed under Mus musculus [1], in the assay listed under Mus musculus [2] and in the assay listed under Mus musculus [3] was greater than 100 mg/kg each time.
On to `Cc1nnc2n1-c1ccc(Cl)cc1CN=C2N1CCCCC1`, for which the ED50 in the assay listed under Mus musculus [1] and in the assay filed under Mus musculus [4] was greater than 100 mg/kg each time.
In the case of `Cc1nnc2n1-c1ccc(Cl)cc1C(N1CCN(C)CC1)=NC2`, the ED50 in the assay listed under Mus musculus [1], in the assay filed under Mus musculus [2] and in the assay filed under Mus musculus [3] was greater than 100 mg/kg in each case.
Consider `Cc1nnc2n1-c1ccc(Cl)cc1C(N1CCCCC1)=NC2`, for which the ED50 in the assay listed under Mus musculus [5] was 0.9 mg/kg; in the assay filed under Mus musculus [6], 1.1 mg/kg; in the assay filed under Mus musculus [1] it was 0.3 mg/kg; in the assay filed under Mus musculus [2], 0.4 mg/kg; in the assay listed under Mus musculus [7] it was 0.3 mg/kg; in the assay listed under Mus musculus [8] it was 0.7 mg/kg. The ED50 in the assay filed under Mus musculus [3] stood at 0.4 mg/kg.
For the molecule `Cc1nnc2n1-c1ccc(Cl)cc1CN=C2N1CCOCC1`, the ED50 in the assay filed under Mus musculus [5] is greater than 50 mg/kg; in the assay filed under Mus musculus [6], 40 mg/kg; in the assay filed under Mus musculus [1], greater than 100 mg/kg; in the assay listed under Mus musculus [2] it was greater than 100 mg/kg; in the assay listed under Mus musculus [8], greater than 50 mg/kg.
On to `CCCCCCNC1=NCc2nnc(C)n2-c2ccc(Cl)cc21`, for which the ED50 in the assay filed under Mus musculus [1], in the assay listed under Mus musculus [2] and in the assay listed under Mus musculus [3] was greater than 100 mg/kg each time.
On to `Cc1nnc2n1-c1ccc(Cl)cc1CN=C2N1CCN(C)CC1`, for which the ED50 in the assay filed under Mus musculus [5] was 40 mg/kg; in the assay filed under Mus musculus [6] it was greater than 50 mg/kg; in the assay listed under Mus musculus [1], greater than 100 mg/kg; in the assay filed under Mus musculus [2] it was greater than 100 mg/kg; in the assay filed under Mus musculus [7], 40 mg/kg; in the assay listed under Mus musculus [8] it was greater than 50 mg/kg.
`Cc1nnc2n1-c1ccc(Cl)cc1CN=C2N1CCCC1`: the ED50 in the assay filed under Mus musculus [5], in the assay listed under Mus musculus [1], in the assay listed under Mus musculus [2] and in the assay filed under Mus musculus [9] was greater than 6 mg/kg throughout.
`CN1C(=O)CN=C(c2ccccc2)c2cc(Cl)ccc21` [DIAZEPAM]: the ED50 in the assay filed under Mus musculus [5] stood at 0.035 mg/kg; in the assay filed under Mus musculus [6] it was 0.1 mg/kg; in the assay filed under Mus musculus [1] it was 7 mg/kg; in the assay listed under Mus musculus [2], 0.28 mg/kg; in the assay listed under Mus musculus [7] it was 0.2 mg/kg; in the assay filed under Mus musculus [8], 2.6 mg/kg. For the same molecule, the 50% effect level in the assay filed under Mus musculus [3] (ED50) was put at a dose of 0.28 mg/kg.
In the case of `Cc1nnc2n1-c1ccc(Cl)cc1CN=C2N1CCCCCC1`, the ED50 in the assay listed under Mus musculus [1] and in the assay filed under Mus musculus [2] was greater than 100 mg/kg throughout.
For the molecule `Cc1nnc2n1-c1ccc(Cl)cc1C(N1CCN(c3ccccc3)CC1)=NC2`, the ED50 in the assay filed under Mus musculus [1], in the assay filed under Mus musculus [2] and in the assay listed under Mus musculus [3] was greater than 100 mg/kg each time.
Turning to `Cc1nnc2n1-c1ccc(Cl)cc1C(N1CCN(CCO)CC1)=NC2`, the ED50 in the assay listed under Mus musculus [1], in the assay filed under Mus musculus [2] and in the assay filed under Mus musculus [3] was greater than 100 mg/kg each time.
Turning to `Cc1nnc2n1-c1ccc(Cl)cc1C(N1CCCC1)=NC2`, the ED50 is 7.4 mg/kg in the assay listed under Mus musculus [5]; greater than 50 mg/kg in the assay listed under Mus musculus [6]; greater than 100 mg/kg in the assay filed under Mus musculus [1]; 18 mg/kg in the assay filed under Mus musculus [2]; greater than 50 mg/kg in the assay filed under Mus musculus [7]; greater than 50 mg/kg in the assay listed under Mus musculus [8]. In the assay listed under Mus musculus [3], this molecule came in with an ED50 of 18 mg/kg.
Turning to `Cc1nnc2n1-c1ccc(Cl)cc1C(N1CCOCC1)=NC2`, the ED50 in the assay filed under Mus musculus [1] is greater than 100 mg/kg; in the assay listed under Mus musculus [2], 80 mg/kg; in the assay filed under Mus musculus [3], 71 mg/kg.
Turning to `Cc1nnc2n1-c1ccc(Cl)cc1C(c1ccccc1)=NC2` [ALPRAZOLAM], the ED50 in the assay filed under Mus musculus [5] amounted to 0.08 mg/kg; in the assay listed under Mus musculus [6] it was 0.1 mg/kg; in the assay listed under Mus musculus [1], 0.6 mg/kg; in the assay filed under Mus musculus [2] it was 0.02 mg/kg; in the assay listed under Mus musculus [7], 0.2 mg/kg; in the assay filed under Mus musculus [8] it was 0.2 mg/kg. This molecule also yielded a 50% effective dose (ED50) in the assay listed under Mus musculus [3] of 0.02 mg/kg.
